Compound activity deposited in PubChem BioAssay by several laboratories.
Sampled rows, rich in hits. Any-hit rate of the full collection: about 2.3%.
NR2E3 ag-1: inhibitors of NR2E3-RetCOR corepressor binding, primary screen, NR2E3 agonist project, biochemical, TR-FRET, GST-NR2E3, biotin-RetCOR | Photoreceptor-specific nuclear receptor (Homo sapiens), Q9Y5X4 | 1536-well | inhibition of corepressor binding, % at 4.78 µM | hit rate 0.12% among 320,000;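 active = percent inhibition above the cutoff of mean plus 3 SD of all tested compounds, set per screening campaign, cut at about 20% in these data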;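 also: 0% = DMSO wells and 100% = biotin wells as full block of FRET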
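System: GST-NR2E3 and biotin-RetCOR proteins; probe or stimulus: 7 nM biotin-RetCOR; doses: compound at 4.8 µM, single dose; schedule: Compound–protein incubation for 5 h at 4 °C; detection: time-resolved FRET; read-out: percent inhibition; controls: biotin wells as high control, 0.6% DMSO wells as low control; format: 1536-well plates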
NR2E3 ag-2: NR2E3 agonists in two-hybrid cells, primary screen, cell-based, luminescence, CHO-S, Gal4-NCOR/VP16-NR2E3 | Photoreceptor-specific nuclear receptor (Homo sapiens), Q9Y5X4 | luciferase | inhibition of corepressor binding, % at 3.98 µM | hit rate 0.35% among 360,000 | AID 602229, 2012;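 active = inhibition above the mean of all tested compounds plus 3 SD, cut at about 70% in these data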;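 also: 0% = DMSO with NR2E3 transfected cells and 100% = cells lacking NR2E3 construct; higher means lower luciferase signal from less NR2E3 corepressor binding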
CHT allo act: CHT positive allosteric modulators, primary screen, cell-based, membrane potential dye, choline EC20; CHT-expressing cells; stronger effect = higher value; LV-AA mutant CHT in HEK293 cells; B-score at 10 µM; hit rate 0.49% among 310,000; AID 488977, 2010;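 active = initial fluorescence not abnormally high and integrated response B-score, plate-corrected, over 3 SD above library mean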
NR2F2 inh: NR2F2 transcriptional activity inhibitors, primary screen, cell-based, luciferase reporter, HEK293T, luminescence; AID 686940, 2013; inhibition, % at 8.6 µM; HEK293T NGFI-A luciferase reporter; hit rate 0.7% among 370,000;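 active = inhibition above a per-plate cutoff, mean inhibition of test wells between control levels plus 3 SD, cut at about 38% in these data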;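 also: cells cotransfected with COUP-TFII expression vector driving the NGFI-A reporter; 0% = median of COUP-TF2 test wells and 100% = reporter-only cells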
GalR3 antag: GalR3 antagonists in HEK293 cells, primary screen, cell-based, fluorescence readout. hit rate 0.44% among 360,000. HEK293 GalR3-CNG cAMP membrane potential fluorescence; galR3 body fused to GalR1 C-terminus. inhibition, % at 3 µM. Galanin receptor type 3 (Homo sapiens), O60755;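 active = inhibition above the screen-wide average plus 3 SD, cut at about 13% in these data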;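 also: forskolin and galanin both at EC90 stimulate the cells; cAMP rise reported by CNG channel membrane potential dye signal; 0% = forskolin plus galanin with DMSO and 100% = forskolin alone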
Target sequence (O60755 1-299 limits assumed): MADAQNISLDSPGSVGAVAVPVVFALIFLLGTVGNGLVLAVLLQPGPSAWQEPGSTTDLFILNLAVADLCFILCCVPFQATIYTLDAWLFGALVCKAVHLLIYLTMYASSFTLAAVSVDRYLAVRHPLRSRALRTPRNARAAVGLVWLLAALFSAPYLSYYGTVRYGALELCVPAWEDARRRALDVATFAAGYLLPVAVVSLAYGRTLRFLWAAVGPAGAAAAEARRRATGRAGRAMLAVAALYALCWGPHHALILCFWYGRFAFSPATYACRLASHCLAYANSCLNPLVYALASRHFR
CHT inh: inhibitors of human choline transporter CHT; High affinity choline transporter 1 (Homo sapiens), Q9GZV3; B-score at 10 µM; CHT-expressing cells, membrane potential dye, choline response; stronger effect = lower value; AID 488975, 2010; hit rate 0.86% among 310,000;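 active = B-score over 3 SD under the library average, and starting fluorescence ratio not unusually high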;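 also: choline stimulus applied at its EC90 after an EC20 pre-addition; B-score computed on integrated fluorescence ratio after choline addition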
CHT block conf: CHT inhibitors, confirmation, cell-based, membrane potential dye, duplicate | CHT activity remaining % of control (stronger effect = lower value), % at 10 µM | CHT-expressing cells, choline membrane potential dye; LV-to-AA substituted CHT, HEK293 cells | hit rate 70% among 2,400 | shares compounds with CHT inh;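 active = choline transporter activity left, mean of duplicates at 10 µM, below buffer-only control mean minus 3 SD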;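 also: depolarization triggered by choline at its EC90 following an EC20 pre-addition; 0% = hemicholinium-3 full block and 100% = buffer-only control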
HEK293 MPD ctr: membrane potential effects in parental HEK293, counter-screen for CHT inhibitor project, cell-based, membrane potential dye | hit rate 4% among 2,400 | membrane potential ratio readout (active if shifted either direction beyond buffer ±3SD; no single direction) at 10 µM | choline response; active = decrease or increase beyond buffer ±3SD | shares compounds with CHT inh | AID 493222, 2011;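 also: parental cells lack the transporter so any hit is non-specific; ratio is peak minus trough fluorescence over baseline after EC90 choline challenge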
* hit, by the source's call; i = inactive; . = no result shown.

SMILES	NR2E3 ag-1	NR2E3 ag-2	CHT allo act	NR2F2 inh	GalR3 antag	CHT inh	CHT block conf	HEK293 MPD ctr
CCCCCCCCN1C(=O)[C@@H](CC(=O)N2CCC(c3ccccc3)CC2)C[C@@]2(C(=O)OC)C1=C[C@H](C(C)C)O[C@@H]2C1CC1	.	.	.	34	.	.	.	.
CCOC(=O)C1=C(COC(=O)c2ccc(OC(C)C)cc2)NC(=O)NC1C (stereo not given)	1	-7	i	1	-2	-9.7*	2.8%*	i
Cc1ccc(CSc2nnc(-c3cc(-c4ccc(C)cc4)n[nH]3)n2N)cc1	.	.	.	-9	.	.	.	.
CCc1cc2c(=O)n(CC)c(SC(C)C(=O)Nc3c(C)n(C)n(-c4ccccc4)c3=O)nc2s1 (stereo not given)	-1	6	i	8	2	-5.6*	i	i
CCOC(=O)[C@]12CCCC=C1N(CCCOC)C(=O)[C@@H]2CC(=O)NCc1cccs1	.	.	.	0	.	.	.	.
O=C(Nc1ccccc1)c1nnn(Cc2ccccc2)c1NC(=O)C(F)(F)F	-3	-46	i	-51	-3	-5*	32%*	i
CSc1ccc(CNCCCSc2ncccn2)cc1	-2	4	i	-15	-11	-5.6*	i	i
COc1cccc(N2CCN(C(=O)COc3cc(=O)n(C)c4ccccc34)CC2)c1	.	.	.	-13	.	.	.	.
CN1CCN(Cc2c(C#N)c3ccccc3n2C)CC1	-1	-19	i	-3	-2	i	.	.
O=C(NC1CCCCN(Cc2ccc(Cl)cc2)C1=O)c1cccc([N+](=O)[O-])c1 (stereo not given)	.	.	.	-5	.	.	.	.
Cc1cc(C)c(C(=O)Nc2ccc(S(=O)(=O)Nc3ccccn3)cc2)c(C)c1	6	-17	i	-5	-8	-14*	5.0%*	i
CC(c1ccccc1)N1CC[C@H]2C=CC[C@@H](C(=O)Nc3ccc(F)c(F)c3)[C@H]2C1=O (stereo not given in full)	.	.	.	-4	.	.	.	.
Cc1cc(C)cc(NC(=O)N2CCC(c3nc4ccc(Cl)cc4[nH]3)CC2)c1	.	.	.	18	.	.	.	.
CC(C)(C)c1cc(C(=O)N/N=C/c2ccc(F)cc2)n(-c2ccccc2)n1	-5	-5	i	-8	-9	-5.1*	68%*	i
C=CCNC(=O)c1onc(CSc2ccc(C(C)C)cc2)c1C(=O)O	3	-4	i	0	-6	-5.2*	61%*	i
Cc1ccc(-n2cc(CN3CCN(Cc4nccn4C)CC3)c(-c3ccc(F)cc3)n2)cc1	5	16	i	-1	-1	-6.4*	29%*	i
CCOC(=O)c1cnc2c(C(F)(F)F)cccc2c1N1CCN(C)CC1	-1	-11	i	4	-10	-10*	30%*	3.3*
O=C(c1cccc(OC2CCN(Cc3ccc(F)cc3Cl)CC2)c1)N1CCCC1	4	7	i	13	3	-5.4*	36%*	i
Cc1cc(-c2ccccc2)n(-c2ccc(C(=O)N3CCN(c4ncccn4)CC3)cc2)n1	1	-1	i	0	-4	-6.4*	71%*	i
CCOC(=O)c1c(CN2CCN(c3ccccc3)CC2)oc2cc(Br)c(O)cc12	1	-24	i	-4	-11	i	.	.
CCc1ccc(NS(=O)(=O)c2ccc(OC)c(C)c2)cc1	1	7	i	13	-8	i	.	.
